As a reminder, the logD is lipophilicity at a set pH, counting ionised and neutral species. One may read the pIC50 as the IC50 on a negative log10 scale, so that one unit is a factor of ten.

pEC50, pIC50: −log10 of the molar value. In brackets after ≈: the same amount, converted by molar mass.

For one data set, the system named is Candida albicans. Briefly: microbe, parasite or virus in culture. In kind it is functional. The following applies: CAI-4, 12 h, read-out: ED50 (the source's name).
The nature of data set [1]: Lipophilicity, log D of the compound at pH 7.4. In kind it is physicochemical. The following applies: buffer.
Data set [2] can be described thus: Inhibition of Escherichia coli OPPS using IPP as substrate.
Data set [3] deals with Bacillus subtilis. Description: Antibacterial activity against Bacillus subtilis (Ehrenberg) Cohn ATCC 6051 in absence of fetal bovine serum after 12 hrs. The data set is classed as functional. The following applies: (Ehrenberg) Cohn ATCC 6051, 12 h, read-out: ED50 (the source's name). In outline: (§1)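 Log-phase B. subtilis diluted 500-fold into LB containing 0%, 4% or 10% fetal bovine serum. Inhibitor threefold serially diluted across 12 wells from a 100 µM–1 mM start; incubated 12 h at 37 °C with 200 rpm shaking; growth inhibition by OD600.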

For data set [4], the system named is Bacillus subtilis. Briefly: Antibacterial activity against Bacillus subtilis (Ehrenberg) Cohn ATCC 6051 in presence of 10% fetal bovine serum after 12 hrs. The following applies: (Ehrenberg) Cohn ATCC 6051, 12 h, read-out: ED50 (the source's name). In kind it is functional. A digest of the protocol: as §1
Data set [5] is described as follows: Growth inhibition of HEK293 cells after 24 hrs by MTT assay. In kind it is cell-based. The following applies: human, read-out: ED50. In outline: (§2)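 HEK293 cells in DMEM (4.5 g/L glucose) with 10% FBS and 1% penicillin-streptomycin, seeded at 10⁵ cells/mL. Inhibitor from 10 mM stock diluted threefold across 10 wells; 37 °C for 24 or 96 h.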
For orientation: Formazan colour is commonly taken as a measure of viable cells.

Data set [6] can be described thus: Growth inhibition of HEK293 cells after 96 hrs by MTT assay. The data set is classed as cell-based. The following applies: human, read-out: ED50. A digest of the protocol:
as §2

Data set [7] concerns the target T1, Farnesyl pyrophosphate synthase (Homo sapiens, UniProt P14324).
T1 sequence (P14324 whole entry): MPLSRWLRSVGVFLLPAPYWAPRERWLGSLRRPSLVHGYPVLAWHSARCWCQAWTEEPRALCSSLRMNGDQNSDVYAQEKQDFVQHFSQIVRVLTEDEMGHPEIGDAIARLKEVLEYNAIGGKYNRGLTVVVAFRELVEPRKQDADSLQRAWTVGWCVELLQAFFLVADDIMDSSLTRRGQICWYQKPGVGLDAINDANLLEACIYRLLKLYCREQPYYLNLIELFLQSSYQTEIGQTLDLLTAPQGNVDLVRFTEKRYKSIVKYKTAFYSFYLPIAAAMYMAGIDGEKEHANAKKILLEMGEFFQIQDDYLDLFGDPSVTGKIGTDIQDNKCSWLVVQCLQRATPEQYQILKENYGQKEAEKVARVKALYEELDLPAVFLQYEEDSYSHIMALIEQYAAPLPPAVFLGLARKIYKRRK
Briefly: Inhibition of human FPPS using IPP and GPP as substrate. A digest of the protocol: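 Expressed HsFPPS at 0.15 μM with 50 μM IPP and 50 μM GPP, 25°C, in 20 mM HEPES pH 7.5, 150 mM NaCl, 500 μM MgCl2. Enzyme preincubated 30 min at room temperature with serially diluted compound. Continuous MESG/PNP phosphate-release read-out, with pyrophosphatase added. At least 3 runs on different days; pooled data fitted by nonlinear regression for IC50.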

In another data set the test system is Staphylococcus aureus. Briefly: Antibacterial activity against Staphylococcus aureus Newman after 12 hrs. The following applies: read-out: ED50 (the source's name). The data set is classed as functional. A digest of the protocol: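 Log-phase S. aureus culture in tryptic soy broth (OD600 ~0.3, then diluted 500-fold). Inhibitors two-fold serially diluted across 12 wells from a 100 µM–1 mM start; 37 °C, 200 rpm, 12 h; OD600 read for growth inhibition.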

The subject of data set [8] is Bacillus subtilis. Description: Antibacterial activity against Bacillus subtilis (Ehrenberg) Cohn ATCC 6051 after 12 hrs. In kind it is functional. The following applies: (Ehrenberg) Cohn ATCC 6051, 12 h, read-out: ED50 (the source's name). A digest of the protocol:
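Log-phase LB culture (grown to OD600 ~0.3, then diluted 500-fold) exposed to two-fold serial dilutions of inhibitor starting at 100 µM–1 mM across 12 wells; 37 °C, 200 rpm shaking, 12 h. OD600 read and ED50 fitted; duplicate or triplicate.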

Another data set deals with Bacillus anthracis. Briefly: Antibacterial activity against Bacillus anthracis Sterne after 12 hrs. In kind it is functional. The following applies: read-out: ED50 (the source's name).
Data set [9] concerns Mycolicibacterium smegmatis. Description: Antibacterial activity against Mycobacterium smegmatis MC2 155 ATCC 700084 after 48 hrs. The data set is classed as functional. The following applies: MC2 155 ATCC 700084, 48 h, read-out: ED50 (the source's name). A digest of the protocol: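 Culture grown 36–48 h, diluted 1000-fold in Middlebrook 7H9 with 10% ADC, 0.5% glycerol, 0.05% Tween 80; inhibitors started at 100 µM–1 mM, threefold serial dilution across 10 wells; 37 °C, 200 rpm, 48 h; OD600 read-out.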

In the case of `O=P(O)(O)C(O)(Cc1cccc(-c2cccc3c2oc2ccccc23)c1)P(=O)(O)O`, the EC50 in the data set with Candida albicans is over 50 µg/mL.

For the molecule `CC(C)CCCC(C)CCc1csc(NCC(P(=O)(O)O)P(=O)(O)O)n1` (configuration not stated), in data set [1] (read-out: logD), the logD was -2.36.

`CC(C)CCCC(C)CCOc1cccc(NCC(P(=O)(O)O)P(=O)(O)O)n1` (configuration not stated): the logD in data set [1] (read-out: logD) is -2.24.

Molecule `CCCCCCCCCCOc1ccc[n+](CC(P(=O)([O-])O)P(=O)(O)O)c1` (configuration not stated) gave a pIC50 in [2] of 7.70 to 8.22. For the same molecule, in the data set with Candida albicans, the EC50 was over 50 µg/mL.

For `CC(C)CCCC(C)CCCc1ccc[n+](CC(P(=O)([O-])O)P(=O)(O)O)c1` (configuration not stated), in data set [1], the log distribution coefficient (logD) was -4.71. Moreover, the figures for the EC50 in the data set on Bacillus subtilis [3] and with Bacillus subtilis [4] were 2.4 µg/mL (≈ 5.7 µM) and 1.7 µg/mL, respectively. Further, the GI50 at 24 h in [5] turned out to be 460 µM.

With `CC(C)CCCC(C)CCn1cc[n+](CC(P(=O)([O-])O)P(=O)(O)O)c1` (configuration not stated), the GI50 at 24 h in data set [5] is 420 µM.

For `CC(C)CCCC(C)CCCC(C)CCCC(C)CCOc1ccc[n+](CC(P(=O)([O-])O)P(=O)(O)O)c1` (configuration not stated), the pH-dependent lipophilicity (logD) in data set [1] (read-out: logD) is -1.85.

In the case of `CC(C)CCCC(C)CCOc1cc[n+](CC(P(=O)([O-])O)P(=O)(O)O)cc1` (configuration not stated), in data set [1], the pH-dependent lipophilicity (logD) was -5.82. Besides, the EC50 in the data set on Bacillus subtilis [3] turned out to be 5.7 µg/mL (≈ 13.5 µM); in the data set with Bacillus subtilis [4], 28 µg/mL. In data set [6], the GI50 at 96 h was 800 µM. In data set [5], the GI50 at 24 h is at least 1000 µM. In data set [7], this molecule showed a negative-log IC50 (pIC50) of 4.00.

On to `CC(C)CCCC(C)CCCc1cccc(NCC(P(=O)(O)O)P(=O)(O)O)n1` (configuration not stated), for which the pEC50 in the data set on Staphylococcus aureus is 4.14; in the data set on Bacillus subtilis [8], 4.22; with Bacillus anthracis it was 5.16; in [9], 3.68. In addition, the logD in data set [1] (read-out: logD) is -2. Also, in data set [5], the GI50 at 24 h worked out at 1100 µM.

For the molecule `O=P([O-])(O)C(C[n+]1ccc(-c2ccc3oc4ccccc4c3c2)cc1)P(=O)(O)O` (configuration not stated), the EC50 in the data set on Candida albicans is over 50 µg/mL.

On to `CC(C)CCCC(C)CCOc1ccnc(NCC(P(=O)(O)O)P(=O)(O)O)c1` (configuration not stated), for which the pH-dependent lipophilicity (logD) in data set [1] (read-out: logD) was -2.31.

Regarding `CC(C)CCCC(C)CCOc1cc(NCC(P(=O)(O)O)P(=O)(O)O)ccn1` (configuration not stated), the pH-dependent lipophilicity (logD) in data set [1] (read-out: logD) was -3.1. The GI50 at 24 h in [5] stood at 1200 µM.

For `CCCCCCCCCCCCCc1ccc[n+](CC(P(=O)([O-])O)P(=O)(O)O)c1` (configuration not stated), the logD in data set [1] (read-out: logD) was -3.65. Moreover, in data set [5], the GI50 at 24 h amounted to 48 µM.

On to `CC(C)CCCC(C)CCCC(C)CCOc1ccc[n+](CC(P(=O)([O-])O)P(=O)(O)O)c1` (configuration not stated), for which, in data set [1] (read-out: logD), the logD is -3.48.

As to `CC(C)CCCC(C)CCSc1ccc[n+](CC(P(=O)([O-])O)P(=O)(O)O)c1` (configuration not stated), in data set [1], the logD is given as -5.09. Further, the GI50 at 24 h in [5] amounted to 510 µM.

The values above are taken from ChEMBL document CHEMBL4480404, “Discovery of Lipophilic Bisphosphonates That Target Bacterial Cell Wall and Quinone Biosynthesis” (J Med Chem, 2019).
